Test results reported in ChEMBL document CHEMBL1255424, “Antistaphylococcal activity of ACHN-490 tested alone and in combination with other agents by time-kill assay” (2010).

Key:
Format in all cases: functional
Staphylococcus aureus [1] = experiment: Antibacterial activity against community-acquired methicillin-resistant panton-valentine leukocidin-positive Staphylococcus aureus isolate 1469 after 24 hrs by modified broth macrodilution method; conditions: isolate 1469, 24 h
In short: (§1)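 MIC read after 24 h incubation by modified broth macrodilution, validated per CLSI recommendations, against recent clinical MRSA isolates (hospital- and community-acquired, hVISA, VISA, VRSA). Daptomycin tests ran in Mueller-Hinton broth with added calcium.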

Staphylococcus aureus [2] = experiment: Antibacterial activity against vancomycin-susceptible Staphylococcus aureus after 24 hrs by modified broth macrodilution method
In short: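 MICs determined in recent clinical MRSA isolates by a modified broth macrodilution method per CLSI recommendations, with 24 h incubation. Daptomycin tests used Mueller-Hinton broth supplemented with calcium. Value is the lowest inhibitory drug concentration.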

Staphylococcus aureus [3] = experiment: Antibacterial activity against vancomycin-intermediate Staphylococcus aureus isolate 1014 after 24 hrs by modified broth macrodilution method; conditions: isolate 1014, 24 h; in short: as §1
Staphylococcus aureus [4] = experiment: Antibacterial activity against community-acquired methicillin-resistant panton-valentine leukocidin-positive Staphylococcus aureus isolate 813 after 24 hrs by modified broth macrodilution method; conditions: isolate 813, 24 h; in short: as §1
Staphylococcus aureus [5] = experiment: Antibacterial activity against hospital-acquired methicillin-resistant Staphylococcus aureus isolate 1743 after 24 hrs by modified broth macrodilution method; conditions: isolate 1743, 24 h; in short: as §1
Staphylococcus aureus [6] = experiment: Antibacterial activity against vancomycin-intermediate Staphylococcus aureus isolate 1007 after 24 hrs by modified broth macrodilution method; conditions: isolate 1007, 24 h; in short: as §1
Staphylococcus aureus [7] = experiment: Antibacterial activity against community-acquired methicillin-resistant panton-valentine leukocidin-positive Staphylococcus aureus isolate 815 after 24 hrs by modified broth macrodilution method; conditions: isolate 815, 24 h; in short: as §1
Staphylococcus aureus [8] = experiment: Antibacterial activity against methicillin-resistant Staphylococcus aureus isolate 2003 after 24 hrs by modified broth macrodilution method; conditions: isolate 2003, 24 h; in short: as §1
Staphylococcus aureus [9] = experiment: Antibacterial activity against vancomycin-intermediate Staphylococcus aureus isolate 1984 after 24 hrs by modified broth macrodilution method; conditions: isolate 1984, 24 h; in short: as §1
Staphylococcus aureus [10] = experiment: Antibacterial activity against vancomycin-intermediate Staphylococcus aureus isolate 1005 after 24 hrs by modified broth macrodilution method; conditions: isolate 1005, 24 h; in short: as §1
Staphylococcus aureus [11] = experiment: Antibacterial activity against vancomycin-resistant Staphylococcus aureus isolate 1263 after 24 hrs by modified broth macrodilution method; conditions: isolate 1263, 24 h; in short: as §1
Staphylococcus aureus [12] = experiment: Antibacterial activity against vancomycin-intermediate Staphylococcus aureus isolate 555 after 24 hrs by modified broth macrodilution method; conditions: isolate 555, 24 h; in short: as §1
Staphylococcus aureus [13] = experiment: Antibacterial activity against community-acquired methicillin-resistant panton-valentine leukocidin-negative Staphylococcus aureus isolate 1470 after 24 hrs by modified broth macrodilution method; conditions: isolate 1470, 24 h; in short: as §1
Staphylococcus aureus [14] = experiment: Antibacterial activity against vancomycin-hetero-intermediate Staphylococcus aureus isolate 873 after 24 hrs by modified broth macrodilution method; conditions: isolate 873, 24 h; in short: as §1
Staphylococcus aureus [15] = experiment: Antibacterial activity against vancomycin-resistant Staphylococcus aureus isolate 510 after 24 hrs by modified broth macrodilution method; conditions: isolate 510, 24 h; in short: as §1
Staphylococcus aureus [16] = experiment: Antibacterial activity against hospital-acquired methicillin-resistant Staphylococcus aureus isolate 1776 after 24 hrs by modified broth macrodilution method; conditions: isolate 1776, 24 h; in short: as §1
Staphylococcus aureus [17] = experiment: Antibacterial activity against vancomycin-resistant Staphylococcus aureus isolate 557 after 24 hrs by modified broth macrodilution method; conditions: isolate 557, 24 h; in short: as §1
Staphylococcus aureus [18] = experiment: Antibacterial activity against hospital-acquired methicillin-resistant Staphylococcus aureus isolate 1867 after 24 hrs by modified broth macrodilution method; conditions: isolate 1867, 24 h; in short: as §1
Staphylococcus aureus [19] = experiment: Antibacterial activity against hospital-acquired methicillin-resistant Staphylococcus aureus isolate 1751 after 24 hrs by modified broth macrodilution method; conditions: isolate 1751, 24 h; in short: as §1
Staphylococcus aureus [20] = experiment: Antibacterial activity against community-acquired methicillin-resistant panton-valentine leukocidin-positive Staphylococcus aureus isolate 1472 after 24 hrs by modified broth macrodilution method; conditions: isolate 1472, 24 h; in short: as §1
Staphylococcus aureus [21] = experiment: Antibacterial activity against vancomycin-intermediate Staphylococcus aureus isolate 1011 after 24 hrs by modified broth macrodilution method; conditions: isolate 1011, 24 h; in short: as §1
Staphylococcus aureus [22] = experiment: Antibacterial activity against vancomycin-intermediate Staphylococcus aureus isolate 511 after 24 hrs by modified broth macrodilution method; conditions: isolate 511, 24 h; in short: as §1
Staphylococcus aureus [23] = experiment: Antibacterial activity against hospital-acquired methicillin-resistant Staphylococcus aureus isolate 1808 after 24 hrs by modified broth macrodilution method; conditions: isolate 1808, 24 h; in short: as §1
Staphylococcus aureus [24] = experiment: Antibacterial activity against hospital-acquired methicillin-resistant Staphylococcus aureus isolate 1838 after 24 hrs by modified broth macrodilution method; conditions: isolate 1838, 24 h; in short: as §1
Staphylococcus aureus [25] = experiment: Antibacterial activity against vancomycin-intermediate Staphylococcus aureus isolate 770 after 24 hrs by modified broth macrodilution method; conditions: isolate 770, 24 h; in short: as §1

Measured: MIC

CCCCCCCCCC(=O)N[C@@H](Cc1c[nH]c2ccccc12)C(=O)N[C@H](CC(N)=O)C(=O)N[C@@H](CC(=O)O)C(=O)N[C@@H]1C(=O)NCC(=O)N[C@@H](CCCN)C(=O)N[C@@H](CC(=O)O)C(=O)N[C@H](C)C(=O)N[C@@H](CC(=O)O)C(=O)NCC(=O)N[C@H](CO)C(=O)N[C@@H]([C@H](C)CC(=O)O)C(=O)N[C@@H](CC(=O)c2ccccc2N)C(=O)O[C@@H]1C
0.25 µg/mL: Staphylococcus aureus [2] | Staphylococcus aureus [5] | Staphylococcus aureus [17]
4 µg/mL: Staphylococcus aureus [12]
2 µg/mL: Staphylococcus aureus [3] | Staphylococcus aureus [6] | Staphylococcus aureus [9]
1 µg/mL: Staphylococcus aureus [10] | Staphylococcus aureus [21] | Staphylococcus aureus [22]
0.5 µg/mL: all other assays above
